The subject of data set [1] is HL-60. The experiment in a line: Drug uptake in human HL60 cells with normal morphology at 50 uM incubated for 18 hrs by fluorescence microscopy. Format: ADME, cell-based. The conditions noted are these: hl-60, 18 h. An outline of the steps: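 HL-60 cells were treated with 50 µM compound for 18 h, washed with PBS, resuspended in HBSS and mounted as native slides. Cells were imaged by inverted fluorescence microscopy at 40×, with excitation 360/40 and emission 470/40. The fluorescence channel was merged with brightfield images.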

Data set [2] deals with Nucleic Acid. Briefly: Binding affinity to calf thymus DNA increase in DNA viscosity at 12 to 60 uM by viscosimetric titration assay. The settings on record: Bos taurus. Format: nucleic-acid assay. In a few lines:
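Relative viscosity of ctDNA (3.11 × 10^-8 M) with compound at 12–60 × 10^-6 M was measured by automated microviscometry in a 1.6 mm capillary at 25 °C, in 10 mM Tris, pH 7.4. Solution density was also measured.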

The test system of data set [3] is Nucleic Acid. The experiment in a line: Binding affinity to calf thymus DNA at 9.6 uM by spectrofluorimetric titration assay. Format: nucleic-acid assay. The settings on record: Bos taurus. In a few lines: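 Fluorescence titration at 25 °C in 0.01 M Tris, pH 7.4. Compound (9.58 × 10^-6 M) was titrated with ctDNA from 0 to 2.57 × 10^-4 M bp, excited at 384 nm, and emission recorded from 400 to 600 nm. K and n were obtained from McGhee–von Hippel fits of Scatchard data.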

The test system of data set [4] is HL-60. The experiment in a line: Induction of apoptosis in human HL60 cells at 5 to 25 uM incubated for 24 hrs by AnnexinV/propidium iodide staining method. Format: functional, cell-based. In a few lines:
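HL-60 cells (1.5 × 10^5) were treated at 5–25 µM for 24, 48 or 72 h and harvested. They were stained with Annexin V-FITC for 10 min in HEPES/CaCl2/NaCl binding buffer, washed, briefly stained with PI (1 mg/mL) and analysed by flow cytometry for apoptosis and necrosis. Mean ± SD, n ≥ 3.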

Data set [5] has as its system HL-60. Briefly: Induction of necrosis in human HL60 cells at 5 to 25 uM incubated for 24 hrs by AnnexinV/propidium iodide staining method. Format: functional, cell-based. In a few lines: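 HL-60 cells (1.5 × 10^5) were exposed to compound, then stained 10 min with Annexin V-FITC in HEPES/CaCl2/NaCl binding buffer. Cells were washed, briefly stained with propidium iodide and analysed by flow cytometry for apoptotic and necrotic fractions. Mean ± SD of at least three independent experiments.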

The source made the active and inactive calls. No cut-off for these calls is given here.

For the molecule `CCCCCCNC(=N)Nc1ccc2cc3ccc(NC(=N)NCCCCCC)cc3nc2c1.Cl.Cl.O`, the Drug uptake entry with HL-60 [1] was “Active”. Further, the outcome with Nucleic Acid [2] and in the data set with Nucleic Acid [3] was Active.
Regarding `CCNC(=N)Nc1ccc2cc3ccc(NC(=N)NCC)cc3nc2c1.Cl.Cl.O`, the outcome in the data set on HL-60 [4] and in the data set on HL-60 [5] was inactive. Besides, in the data set on Nucleic Acid [2], the outcome was Active.

For the origin of these results see ChEMBL document CHEMBL2169850, “3,6-bis(3-alkylguanidino)acridines as DNA-intercalating antitumor agents” (Eur J Med Chem, 2012).
